Published values of several laboratories.
Each line is one published result; the experiments were not run side by side.
CDK4: Cyclin-dependent kinase 4 (CDK4, Homo sapiens, UniProt P11802)

| SMILES | target | test | setting | endpoint | value |
| --- | --- | --- | --- | --- | --- |
| COCCCOc1cc(C[C@@H](C[C@H](N)[C@@H](O)C[C@H](C(=O)NCC(C)(C)C(N)=O)C(C)C)C(C)C)ccc1OC | Renin (REN, Homo sapiens, UniProt P00797) | enzyme activity, inhibitor | 10 nM | inhibition | 70% |
| C#Cc1n[nH]c2c(-c3cn([C@@H](C)c4ccccn4)c(=O)[nH]c3=O)cc(F)cc12 | Tyrosine-protein kinase Fes/Fps (FES, Homo sapiens, UniProt P07332) | enzyme activity, inhibitor | 0.1 µM | inhibition | 10% |
| COc1ncccc1-c1cnn2ccc(N3CCN(C(=O)OC(C)C)CC3)nc12 | Myosin-IIIb (MYO3B, Homo sapiens, UniProt Q8WXR4) | binding, competition with immobilised ligand | 1 µM | remaining binding | 100% |
| Clc1cccc(-c2c[nH]c3nccc(N4CCOCC4)c23)c1 | Serine/threonine-protein kinase 3 (STK3, Homo sapiens, UniProt Q13188) | thermal stability, DSF |  | ΔTm | > 7.4 °C |
| COC(=O)[C@H](CCCNC(=N)N)NC(=O)c1ccccc1 | Protein-arginine deiminase type-3 (PADI3, Homo sapiens, UniProt Q9ULW8) | enzyme activity, substrate |  | Km | 10.8 mM |
| CCOC(=O)[C@H]1Cc2c(cc([N+](=O)[O-])cc2[N+](=O)[O-])[C@H](O)[C@]12C(=O)Nc1ccc(F)cc12 | CDK4 | cell-free assay, inhibitor, TR-FRET | 1 µM | inhibition | 32.6% |
| Cc1nn(C)cc1-c1nc2c(N3CCN(Cc4ccc(Cl)cc4)CC3)c(Cl)cnc2[nH]1 | Serine/threonine-protein kinase MRCK beta (CDC42BPB, Homo sapiens, UniProt Q9Y5S2) | binding, competition with immobilised ligand | 1 µM | remaining binding | 55% |
| CCOC(=O)[C@H]1Cc2c(cc([N+](=O)[O-])cc2[N+](=O)[O-])[C@@H](O)[C@@]12C(=O)Nc1ccc([N+](=O)[O-])cc12 | CDK4 | cell-free assay, inhibitor, TR-FRET | 1 µM | inhibition | 42.8% |
| Nc1ncc(-c2nc(N3CCOCC3)nc(N3CCOCC3)n2)c(C(F)F)n1 | Fibroblast growth factor receptor 3 (FGFR3, Homo sapiens, UniProt P22607, G697C) | cell-free assay, competition with immobilised ligand | 10 µM | remaining binding | 83% |
